Structures are written as SMILES.

Data set [1] addresses Serine/threonine-protein kinase 17A (Homo sapiens) (UniProt Q9UEE5). In words: Inhibition of human STK17A at 2 uM by Eurofins kinase assay relative to control.
Data set [2] deals with Proto-oncogene tyrosine-protein kinase Src (Homo sapiens) (UniProt P12931). As to the kind of experiment: Inhibition of human recombinant SRC at 2 uM by Eurofins kinase assay relative to control.
The target of data set [3] is Mitogen-activated protein kinase 1 (Homo sapiens) (UniProt P28482). In words: Inhibition of human MAPK1 at 2 uM by Eurofins kinase assay relative to control.
The species entered for data set [4] is Homo sapiens. As to the kind of experiment: Inhibition of human recombinant His-tagged PIK3CA/PIK3R1 at 2 uM by Eurofins kinase assay relative to control.
In data set [5] the target is PAS domain-containing serine/threonine-protein kinase (Homo sapiens) (UniProt Q96RG2). As to the kind of experiment: Inhibition of human recombinant PASK at 2 uM by Eurofins kinase assay relative to control.
Sequence of PAS domain-containing serine/threonine-protein kinase (Homo sapiens) (Q96RG2 whole entry, the tested form may be a part): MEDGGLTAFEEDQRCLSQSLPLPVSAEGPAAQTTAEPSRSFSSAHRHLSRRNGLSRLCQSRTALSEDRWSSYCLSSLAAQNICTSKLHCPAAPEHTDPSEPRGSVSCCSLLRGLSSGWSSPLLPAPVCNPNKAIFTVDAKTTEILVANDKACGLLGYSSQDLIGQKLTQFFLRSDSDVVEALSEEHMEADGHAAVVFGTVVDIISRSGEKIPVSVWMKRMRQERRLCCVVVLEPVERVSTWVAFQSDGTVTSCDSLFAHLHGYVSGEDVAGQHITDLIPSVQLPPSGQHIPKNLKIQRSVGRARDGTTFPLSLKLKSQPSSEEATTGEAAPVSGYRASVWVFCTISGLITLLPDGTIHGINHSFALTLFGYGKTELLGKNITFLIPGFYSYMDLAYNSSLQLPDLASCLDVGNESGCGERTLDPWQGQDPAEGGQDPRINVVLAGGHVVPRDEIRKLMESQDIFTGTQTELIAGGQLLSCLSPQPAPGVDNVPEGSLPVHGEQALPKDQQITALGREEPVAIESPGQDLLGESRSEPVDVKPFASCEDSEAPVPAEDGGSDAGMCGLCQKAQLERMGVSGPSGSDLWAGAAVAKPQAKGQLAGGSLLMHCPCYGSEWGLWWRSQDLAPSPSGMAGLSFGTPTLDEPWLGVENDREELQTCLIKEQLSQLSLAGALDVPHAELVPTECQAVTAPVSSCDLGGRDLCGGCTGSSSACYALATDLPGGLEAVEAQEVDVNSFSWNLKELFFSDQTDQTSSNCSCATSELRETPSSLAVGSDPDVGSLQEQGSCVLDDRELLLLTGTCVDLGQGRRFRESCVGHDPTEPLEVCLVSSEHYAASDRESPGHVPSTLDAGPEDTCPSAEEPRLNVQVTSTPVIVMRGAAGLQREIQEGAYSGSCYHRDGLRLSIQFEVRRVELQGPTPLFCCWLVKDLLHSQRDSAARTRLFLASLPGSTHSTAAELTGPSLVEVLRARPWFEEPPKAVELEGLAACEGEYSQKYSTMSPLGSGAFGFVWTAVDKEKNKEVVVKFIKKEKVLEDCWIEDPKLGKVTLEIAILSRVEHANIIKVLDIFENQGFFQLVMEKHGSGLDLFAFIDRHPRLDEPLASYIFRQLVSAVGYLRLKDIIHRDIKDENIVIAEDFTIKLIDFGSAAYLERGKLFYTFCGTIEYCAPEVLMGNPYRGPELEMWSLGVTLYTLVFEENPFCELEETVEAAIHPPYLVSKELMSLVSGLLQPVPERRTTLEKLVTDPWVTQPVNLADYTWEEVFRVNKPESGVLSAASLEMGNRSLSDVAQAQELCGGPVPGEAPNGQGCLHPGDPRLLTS
Data set [6] addresses Dual specificity tyrosine-phosphorylation-regulated kinase 1B (Homo sapiens) (UniProt Q9Y463). As to the kind of experiment: Inhibition of human recombinant DYRK1B at 2 uM by Eurofins kinase assay relative to control.
Data set [7] concerns the target Homeodomain-interacting protein kinase 3 (Homo sapiens) (UniProt Q9H422). In words: Inhibition of human recombinant HIPK3 at 2 uM by Eurofins kinase assay relative to control.
For data set [8], the target named is Dual specificity protein kinase CLK4 (Homo sapiens) (UniProt Q9HAZ1). As to the kind of experiment: Inhibition of human recombinant CLK4 at 2 uM by Eurofins kinase assay relative to control.
Data set [9] is described as follows: Antiproliferative activity against HEK293 cells assessed as inhibition of cell growth measured after 3 to 4 days by MTT assay. The class given is toxicity, cell-based. To be noted: human, time 3-4 day. In outline:
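HEK293 cells grown in DMEM with 2 mM L-glutamine, 1% pen/strep and 10% FCS. Cells were seeded at 5000 per well, left overnight, then given medium with 1% FCS plus compound or DMSO (max. 0.2% final). They were grown 3–4 days at 37 °C in 5% CO₂ with no medium change, and growth was read by MTT.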

For data set [10], the system named is U-937. In words: Antiproliferative activity against human U-937 cells assessed as inhibition of cell growth measured after 3 to 4 days by MTT assay. The data set is classed as functional. To be noted: time 3-4 day. In outline: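 786-O or U937 cells grown in RPMI with 2 mM L-glutamine, 1% pen/strep and 10% FCS. Cells were seeded at 5000 per well and left overnight, then switched to 1% FCS medium containing compound or DMSO (max. 0.2% final). Growth ran 3–4 days at 37 °C in 5% CO₂ without medium change, followed by MTT read-out. GI50 is the mean ± SD of at least two independent experiments.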
On the technique in general: Formazan colour is commonly taken as a measure of viable cells.

Data set [11] has as its system Receptor-type tyrosine-protein kinase FLT3 (Homo sapiens), P36888 [D835Y]. In words: Inhibition of human recombinant his tagged FLT3 D835Y expressed in insect cells at 2 uM by Eurofins kinase assay relative to control.
The target of data set [12] is Eukaryotic translation initiation factor 2 subunit 2 (Homo sapiens) (UniProt P20042). As to the kind of experiment: Inhibition of eIF2beta phosphorylation in human 786-O cells at 6 uM measured after 48 hrs by immunoblot analysis relative to control.
Sequence of Eukaryotic translation initiation factor 2 subunit 2 (Homo sapiens) (P20042 whole entry): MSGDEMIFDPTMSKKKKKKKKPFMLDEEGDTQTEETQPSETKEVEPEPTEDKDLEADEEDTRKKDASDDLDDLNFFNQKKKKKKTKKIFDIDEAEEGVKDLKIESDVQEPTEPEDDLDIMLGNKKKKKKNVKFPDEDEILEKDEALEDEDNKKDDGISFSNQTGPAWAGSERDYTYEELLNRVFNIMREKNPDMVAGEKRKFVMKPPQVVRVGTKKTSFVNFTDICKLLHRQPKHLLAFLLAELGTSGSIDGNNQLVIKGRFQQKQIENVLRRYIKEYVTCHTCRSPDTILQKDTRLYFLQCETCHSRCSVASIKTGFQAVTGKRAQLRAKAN
The nature of data set [13]: Upregulation of PARP cleavage in human U-937 cells by measuring signal 1 at 10 uM measured after 48 hrs by immunoblot analysis. The class given is functional. In a few lines: (§1)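 U937 cells exposed to compound or DMSO for 48 h, then lysed in Laemmli buffer. Lysates were run on 8–16% gradient SDS-PAGE, semi-dry blotted to PVDF and probed for PARP. Detection used IR-fluorescent secondary antibodies. The cleaved/uncleaved PARP signal ratio was obtained by densitometry. Results are representative of two independent experiments.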
In general terms: A western blot detects proteins with antibodies after separation by electrophoresis.

For data set [14], the target named is Signal transducer and activator of transcription 3 (Homo sapiens) (UniProt P40763). In words: Inhibition of STAT3 phosphorylation in human 786-O cells at 10 uM measured after 48 hrs by immunoblot analysis relative to control.
Sequence of Signal transducer and activator of transcription 3 (Homo sapiens) (P40763 whole entry, canonical isoform): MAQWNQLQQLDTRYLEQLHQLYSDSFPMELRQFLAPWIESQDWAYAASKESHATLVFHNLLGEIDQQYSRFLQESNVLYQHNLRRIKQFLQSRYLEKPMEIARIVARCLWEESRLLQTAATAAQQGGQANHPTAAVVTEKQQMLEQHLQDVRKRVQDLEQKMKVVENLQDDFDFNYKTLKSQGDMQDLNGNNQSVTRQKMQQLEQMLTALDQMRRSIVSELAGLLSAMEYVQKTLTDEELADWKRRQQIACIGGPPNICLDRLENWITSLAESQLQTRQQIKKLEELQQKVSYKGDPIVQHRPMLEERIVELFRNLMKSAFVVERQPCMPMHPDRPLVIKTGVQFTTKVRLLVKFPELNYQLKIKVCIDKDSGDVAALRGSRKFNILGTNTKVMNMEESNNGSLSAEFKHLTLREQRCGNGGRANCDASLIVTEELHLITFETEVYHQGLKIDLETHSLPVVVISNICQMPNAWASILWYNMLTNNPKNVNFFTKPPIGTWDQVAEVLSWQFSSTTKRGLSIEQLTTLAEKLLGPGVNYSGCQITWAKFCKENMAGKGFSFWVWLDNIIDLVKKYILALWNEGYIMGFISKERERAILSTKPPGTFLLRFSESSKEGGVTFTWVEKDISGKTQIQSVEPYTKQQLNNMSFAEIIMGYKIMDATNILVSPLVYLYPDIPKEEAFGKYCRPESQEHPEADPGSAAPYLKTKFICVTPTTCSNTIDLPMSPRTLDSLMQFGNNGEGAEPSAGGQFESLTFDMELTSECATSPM
Data set [15] deals with Eukaryotic translation initiation factor 2 subunit 2 (Homo sapiens) (UniProt P20042). As to the kind of experiment: Inhibition of eIF2beta phosphorylation in human 786-O cells at 10 uM measured after 48 hrs by immunoblot analysis relative to control.
The target in data set [16] is Serine/threonine-protein kinase TBK1 (Homo sapiens) (UniProt Q9UHD2). As to the kind of experiment: Inhibition of human TBK1 at 2 uM by Eurofins kinase assay relative to control.
Data set [17] deals with Signal transducer and activator of transcription 3 (Homo sapiens) (UniProt P40763). In words: Inhibition of STAT3 phosphorylation in human 786-O cells at 8 uM measured after 48 hrs by immunoblot analysis relative to control.
The target of data set [18] is Casein kinase I isoform gamma-1 (Homo sapiens) (UniProt Q9HCP0). As to the kind of experiment: Inhibition of human recombinant GST tagged CSNK1G1 expressed in insect cells at 2 uM by Eurofins kinase assay relative to control.
Sequence of Casein kinase I isoform gamma-1 (Homo sapiens) (Q9HCP0 whole entry, looked up, canonical isoform): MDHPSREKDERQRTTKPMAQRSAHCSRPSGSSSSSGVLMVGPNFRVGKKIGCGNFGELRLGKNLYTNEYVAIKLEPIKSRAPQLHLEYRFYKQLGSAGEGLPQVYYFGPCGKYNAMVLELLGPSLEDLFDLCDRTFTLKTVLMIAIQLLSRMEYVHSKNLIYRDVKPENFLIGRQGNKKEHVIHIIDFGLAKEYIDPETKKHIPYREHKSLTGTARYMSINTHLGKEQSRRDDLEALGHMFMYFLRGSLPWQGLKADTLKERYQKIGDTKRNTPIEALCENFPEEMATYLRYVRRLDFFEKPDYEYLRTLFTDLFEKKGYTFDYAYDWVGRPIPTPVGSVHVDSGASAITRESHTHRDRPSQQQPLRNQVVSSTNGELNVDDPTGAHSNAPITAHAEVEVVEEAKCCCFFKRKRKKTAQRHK
Data set [19] addresses Dual specificity tyrosine-phosphorylation-regulated kinase 1A (Homo sapiens) (UniProt Q13627). As to the kind of experiment: Inhibition of human DYRK1A at 2 uM by Eurofins kinase assay relative to control.
Data set [20] deals with Serine/threonine-protein kinase pim-1 (Homo sapiens) (UniProt P11309). As to the kind of experiment: Inhibition of human recombinant PIM1 at 2 uM by Eurofins kinase assay relative to control.
Sequence of Serine/threonine-protein kinase pim-1 (Homo sapiens) (P11309 whole entry, looked up): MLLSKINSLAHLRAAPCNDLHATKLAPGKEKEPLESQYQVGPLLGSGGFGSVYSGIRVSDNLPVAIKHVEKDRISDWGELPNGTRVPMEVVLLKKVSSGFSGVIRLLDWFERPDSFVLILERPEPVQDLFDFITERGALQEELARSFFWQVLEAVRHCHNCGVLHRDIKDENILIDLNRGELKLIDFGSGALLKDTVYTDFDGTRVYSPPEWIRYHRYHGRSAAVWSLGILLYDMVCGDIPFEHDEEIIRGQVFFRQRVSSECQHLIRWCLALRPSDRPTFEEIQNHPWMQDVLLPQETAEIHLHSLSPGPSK
The target in data set [21] is Eukaryotic translation initiation factor 2 subunit 2 (Homo sapiens) (UniProt P20042). In words: Inhibition of eIF2beta phosphorylation in human 786-O cells at 8 uM measured after 48 hrs by immunoblot analysis relative to control.
Data set [22] is described as follows: Upregulation of PARP cleavage in human U-937 cells by measuring signal 1 at 15 uM measured after 48 hrs by immunoblot analysis. The class given is functional. In outline: as §1
Data set [23] has as its target T1, Hsp90 co-chaperone Cdc37 (Homo sapiens) (UniProt Q16543).
T1 sequence (whole entry): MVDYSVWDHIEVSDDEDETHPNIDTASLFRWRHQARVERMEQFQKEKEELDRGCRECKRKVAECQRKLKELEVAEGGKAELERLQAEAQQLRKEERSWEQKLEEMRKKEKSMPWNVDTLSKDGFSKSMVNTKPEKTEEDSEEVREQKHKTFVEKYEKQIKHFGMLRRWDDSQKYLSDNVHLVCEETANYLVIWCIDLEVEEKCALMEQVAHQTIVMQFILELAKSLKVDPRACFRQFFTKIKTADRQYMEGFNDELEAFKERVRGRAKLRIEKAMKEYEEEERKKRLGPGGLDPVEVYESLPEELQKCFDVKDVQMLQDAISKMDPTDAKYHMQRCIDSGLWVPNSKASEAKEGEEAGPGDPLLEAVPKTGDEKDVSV
As to the kind of experiment: Inhibition of CDC37 phosphorylation in human 786-O cells at 6 uM measured after 48 hrs by immunoblot analysis relative to control.

The target of data set [24] is Vascular endothelial growth factor receptor 3 (Homo sapiens) (UniProt P35916). In words: Inhibition of human recombinant FLT4 at 2 uM by Eurofins kinase assay relative to control.
Sequence of Vascular endothelial growth factor receptor 3 (Homo sapiens) (P35916 whole entry): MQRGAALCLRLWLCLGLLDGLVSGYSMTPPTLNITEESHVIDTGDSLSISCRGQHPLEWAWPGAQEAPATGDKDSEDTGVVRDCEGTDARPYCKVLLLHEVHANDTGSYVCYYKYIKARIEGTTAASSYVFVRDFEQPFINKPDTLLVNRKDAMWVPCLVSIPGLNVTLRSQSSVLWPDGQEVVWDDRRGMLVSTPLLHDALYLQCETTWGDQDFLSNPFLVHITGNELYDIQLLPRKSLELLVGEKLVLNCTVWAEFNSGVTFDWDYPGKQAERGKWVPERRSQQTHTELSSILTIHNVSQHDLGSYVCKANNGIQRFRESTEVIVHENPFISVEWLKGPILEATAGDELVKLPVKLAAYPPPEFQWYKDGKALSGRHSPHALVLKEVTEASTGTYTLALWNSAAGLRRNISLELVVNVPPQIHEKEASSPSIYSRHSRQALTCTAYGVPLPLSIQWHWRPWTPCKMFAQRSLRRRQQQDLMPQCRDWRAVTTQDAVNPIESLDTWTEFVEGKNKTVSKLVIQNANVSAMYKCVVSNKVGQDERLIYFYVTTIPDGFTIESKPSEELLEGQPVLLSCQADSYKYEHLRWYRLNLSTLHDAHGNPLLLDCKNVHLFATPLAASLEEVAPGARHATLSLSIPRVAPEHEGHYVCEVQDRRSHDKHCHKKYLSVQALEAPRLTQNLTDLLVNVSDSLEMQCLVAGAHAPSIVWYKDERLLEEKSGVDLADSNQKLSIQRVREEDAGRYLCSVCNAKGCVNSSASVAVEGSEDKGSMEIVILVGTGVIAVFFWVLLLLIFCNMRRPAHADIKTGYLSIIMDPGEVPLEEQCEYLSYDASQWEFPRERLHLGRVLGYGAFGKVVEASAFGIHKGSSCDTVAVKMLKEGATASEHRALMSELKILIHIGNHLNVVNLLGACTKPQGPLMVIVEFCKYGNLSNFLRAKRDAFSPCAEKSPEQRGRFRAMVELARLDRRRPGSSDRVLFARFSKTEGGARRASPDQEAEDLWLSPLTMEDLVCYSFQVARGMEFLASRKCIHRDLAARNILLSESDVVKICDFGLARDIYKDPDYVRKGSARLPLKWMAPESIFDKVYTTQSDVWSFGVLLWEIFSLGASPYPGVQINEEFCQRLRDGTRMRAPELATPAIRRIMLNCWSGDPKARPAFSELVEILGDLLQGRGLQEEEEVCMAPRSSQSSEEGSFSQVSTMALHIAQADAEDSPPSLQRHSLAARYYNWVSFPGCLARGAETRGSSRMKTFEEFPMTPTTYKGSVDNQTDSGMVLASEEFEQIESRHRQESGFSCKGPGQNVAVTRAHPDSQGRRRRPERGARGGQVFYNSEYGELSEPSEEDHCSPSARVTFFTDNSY

Sequence of Proto-oncogene tyrosine-protein kinase Src (Homo sapiens) (P12931 2-536 limits assumed): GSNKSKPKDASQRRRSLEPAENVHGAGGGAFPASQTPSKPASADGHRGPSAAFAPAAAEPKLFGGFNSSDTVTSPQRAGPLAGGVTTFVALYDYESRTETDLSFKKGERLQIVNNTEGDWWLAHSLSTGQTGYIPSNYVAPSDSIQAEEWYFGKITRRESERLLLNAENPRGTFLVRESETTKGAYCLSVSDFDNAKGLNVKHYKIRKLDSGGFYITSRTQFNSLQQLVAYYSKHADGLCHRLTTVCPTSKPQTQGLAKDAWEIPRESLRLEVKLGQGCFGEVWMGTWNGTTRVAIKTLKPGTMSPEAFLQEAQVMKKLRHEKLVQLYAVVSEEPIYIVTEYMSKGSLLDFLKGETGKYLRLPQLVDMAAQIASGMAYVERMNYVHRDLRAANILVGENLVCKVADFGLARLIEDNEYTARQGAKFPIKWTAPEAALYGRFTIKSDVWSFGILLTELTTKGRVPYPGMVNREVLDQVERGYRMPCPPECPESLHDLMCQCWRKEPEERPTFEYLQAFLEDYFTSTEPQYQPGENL

As usually defined, the inhibition is the percentage by which the read-out fell short of the control. A word on the GI50: it is the concentration that inhibits growth by half. On to `Clc1ccc(N2CCN(c3ncnc4sc5c(c34)CCNC5)CC2)cc1.O=C(O)C(F)(F)F`, for which the inhibition in [1] was 0%; in data set [2] it was 6%; in data set [3], 2%; in data set [4] it was 0%; in data set [5], 0%; in data set [6], 2%. Further, the inhibition in data set [7] came to 9%; in [8], 11%; in [11], 11%; in data set [12], 0%; in data set [14], 97%; in data set [15], 83%. Also, the inhibition in data set [16] was 4%; in [17], 80%; in data set [18] it was 21%; in [19], 4%; in data set [20], 0%; in data set [21], 32%. The inhibition amounted to 0% in data set [23] and 5% in data set [24]. The GI50 stood at 30 µM in [9] and 7.5 µM in [10]. Besides, the Activity in [13] amounted to 89%; in [22], 96%.

Values taken from ChEMBL document CHEMBL6096655, “Discovery of a novel, selective CK2 inhibitor class with an unusual basic scaffold” (Eur J Med Chem, 2025).
